An excerpt weighted towards active compounds, which were near 3.3% of everything screened.
STAT3 activator – IL-6 driven STAT3 reporter potentiators, primary screen, U3A cells, luciferase, luminescence, MLSCN library. AID 871, 2007. actives 0.91% (n = 190,000). IL-6 STAT3-luciferase reporter; 100% = signal with IL-6 EC80 alone. activation (% of control), % at 5.6 µM;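 active = activation above the screen-wide mean of compound activation plus 3 SD, cut at about 130% in these data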
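Material: STAT3-luciferase reporter U3A cells. Controls: IL-6-treated wells, 100% activation. Read-out: % activation versus median of IL-6-stimulated wells. Probe or stimulus: IL-6 stimulus at 33 ng/mL final. Timing: compound 1 h, then IL-6 6 h at 37 °C. Signal: reporter luminescence signal.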
GAA850 FXN act – FXN promoter activators, primary screen, cell-based, luciferase luminescence, HEK293 lucGAA850; actives 0.56% (n = 360,000); HEK293 lucGAA850 FXN promoter luciferase reporter, 24 h; percent of 10 µM SAHA response; activation, % at 6 µM; AID 540364, 2011;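 active = activation above the average of all compounds screened plus 3 SD, cutoff fixed separately per campaign, cut at about 7.5% in these data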
AHR activator – AHR activators, primary screen, cell-based, luminescence, luciferase reporter, human | AID 2796, 2010 | Aryl hydrocarbon receptor (Homo sapiens), P35869 | actives 2.5% (n = 320,000) | AHR-responsive luciferase reporter cells | activation, % at 5 µM; in the data active = activation above about 47%
Target sequence (P35869 whole entry, looked up): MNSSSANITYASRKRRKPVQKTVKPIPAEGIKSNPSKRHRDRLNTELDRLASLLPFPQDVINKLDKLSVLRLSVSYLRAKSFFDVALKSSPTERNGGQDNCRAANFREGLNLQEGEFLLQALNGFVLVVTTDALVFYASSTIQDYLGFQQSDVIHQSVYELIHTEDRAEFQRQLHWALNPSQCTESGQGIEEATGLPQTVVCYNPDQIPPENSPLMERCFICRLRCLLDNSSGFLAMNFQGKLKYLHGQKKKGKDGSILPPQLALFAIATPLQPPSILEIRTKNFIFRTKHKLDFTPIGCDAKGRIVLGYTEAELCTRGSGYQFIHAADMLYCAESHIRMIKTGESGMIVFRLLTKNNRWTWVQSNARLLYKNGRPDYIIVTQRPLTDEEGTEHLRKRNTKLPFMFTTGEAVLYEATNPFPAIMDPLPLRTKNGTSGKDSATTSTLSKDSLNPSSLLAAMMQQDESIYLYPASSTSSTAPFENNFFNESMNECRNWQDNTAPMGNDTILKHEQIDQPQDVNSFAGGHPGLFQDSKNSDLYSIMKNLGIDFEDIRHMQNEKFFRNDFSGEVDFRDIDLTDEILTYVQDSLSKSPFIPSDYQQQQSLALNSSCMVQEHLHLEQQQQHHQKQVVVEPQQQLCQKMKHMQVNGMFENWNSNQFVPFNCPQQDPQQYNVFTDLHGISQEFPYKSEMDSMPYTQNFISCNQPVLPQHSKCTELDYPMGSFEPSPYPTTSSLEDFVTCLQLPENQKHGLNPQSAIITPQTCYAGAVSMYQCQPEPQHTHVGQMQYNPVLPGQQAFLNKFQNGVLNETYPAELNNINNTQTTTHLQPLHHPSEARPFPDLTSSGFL
ABCB6 inh MLPCN – ABCB6 transporter inhibitors, primary screen, K562-ABCB6 cells, flow cytometry, MLPCN library; ATP-binding cassette sub-family B member 6 (Homo sapiens), Q9NP58; K562-ABCB6 porphyrin accumulation, 1 h; stronger effect = lower value; fluorescence ratio to DMSO, % at 10 µM; actives 0.19% (n = 360,000);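 active = fluorescence ratio to DMSO below 75%, the collection mean minus 3 SD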;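 note: signal is porphyrin accumulated inside mitochondria; lower ratio means ABCB6 inhibition with less porphyrin fluorescence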
ABCB6 inh CP1 – ABCB6 transporter inhibitors, confirmation, K562-ABCB6 cells, flow cytometry, cherry pick 1; K562-ABCB6 porphyrin accumulation, 1 h; stronger effect = lower value; ratio response (% of DMSO), % at 10 µM; shares compounds with ABCB6 inh MLPCN; 700 tested, under 10 active; AID 602430, 2012;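 active = repeat-averaged ratio response below 75% of DMSO, the collection mean minus 3 SD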;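 note: median porphyrin fluorescence at 575 nm with 488 nm excitation from mitochondria; lower ratio means less porphyrin signal so ABCB6 inhibition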
Numbers stand for hits; - = inactive; . = no result shown.

SMILES	STAT3 activator	GAA850 FXN act	AHR activator	ABCB6 inh MLPCN	ABCB6 inh CP1
Cc1ccc(C)c(OCCC(=O)OCC(=O)Nc2ccc(N3CCOCC3)cc2)c1	.	-	-	-	.
CCN(CC)c1ccc(S(=O)(=O)N2CCOCC2)cc1NC(=O)COC(=O)/C=C/c1ccco1	.	-	.	-	.
CCOC(=O)c1c(C)n(C)c2ccc(OC)c(NC(=O)c3cccs3)c12	-	-	-	-	.
CCCOc1ccc(C(CC(=O)O)NC(=O)c2ccc3c(c2)OCO3)cc1 (stereo not drawn)	-	-	-	57.0	-
Cn1c(CN2CCOCC2)nnc1SCC(=O)Nc1cccc(C(F)(F)F)c1	.	-	-	-	.
O=C(O)CCCCCNc1nc2ncn(Cc3ccccc3)c2c(=O)[nH]1	-	-	-	57.0	-
CCC(=O)N1CCC1(C)C(=O)Nc1cc(OC)ccc1OC (stereo not drawn)	.	-	.	-	.
CCN1CCN(c2ccc(NC(=O)c3ccc([N+](=O)[O-])o3)cc2Cl)CC1	-	-	.	-	.
Cc1ccc(N2C(=O)c3ccccc3C2C(=O)c2ccc(C)c(C)c2O)cc1 (stereo not drawn)	.	-	-	-	.
c1ccc(OCCNc2ccn3nc(-c4ccc(OCCN5CCOCC5)cc4)cc3n2)cc1	.	-	.	74.0	-
CN([C@@H](C(=O)OC(C)(C)C)c1ccccc1)S(=O)(=O)c1cccc(S(=O)(=O)N(C)[C@@H](C(=O)OC(C)(C)C)c2ccccc2)c1	.	-	-	-	.
COc1cc(C)c(S(=O)(=O)NCc2cccnc2)cc1C	.	-	-	-	.
Cn1c(=O)c2c(ncn2CC(=O)N(Cc2ccccc2)c2ccccn2)n(C)c1=O	-	-	-	71	-
COc1ccc(Cl)cc1NC(=O)CCCC(=O)c1ccccc1	.	-	-	61	-
Cc1ccccc1OCC(=O)OCC(=O)c1ccc(OC(=O)c2ccccc2)cc1	-	-	-	44.0	-
COC(=O)CCC(=O)Nc1cc(Cl)cc(Cl)c1	-	-	-	72	-
Cn1ncc([N+](=O)[O-])c1C(=O)Nc1ccc2c(c1)OCCO2	-	-	-	-	.
CCOc1ccc(C(=O)Nc2c(C(N)=O)oc3ccccc23)cc1	-	-	-	-	.
Cc1cccc(/C=N\NC(=O)c2ccccc2-n2cccc2)c1	-	-	-	-	.
O=C(CCN1CCN(Cc2ccccc2)CC1)NNC(=O)c1ccc(Cl)c(Cl)c1	.	-	.	-	.
CSCCC(NC(N)=O)C(=O)N(C)CC(=O)Nc1cc(C)ccc1C (stereo not drawn)	-	-	-	69.0	-
Cn1nc(-c2ccc(C(=O)N3CCN(CCO)CC3)cc2)c2ccccc2c1=O	-	-	-	72.0	-
Cn1c(CN2CCOCC2)c(C#N)c2ccccc21	-	-	-	60.0	-
COc1ccc(-c2cnn3c(N)c(S(=O)(=O)C(C)(C)C)cnc23)cc1	-	-	-	68	-
Cc1cc(C)nc(NS(=O)(=O)c2cccs2)c1	-	-	-	69	-
SMILES	STAT3 activator	GAA850 FXN act	AHR activator	ABCB6 inh MLPCN	ABCB6 inh CP1
Cc1ccc(CC(=O)Nc2nnc(-c3ccc(F)cc3)o2)c(C)c1	.	-	-	74.0	-
O=C1NC2(CCCCC2)C(=O)N1c1cccc(Cl)c1	.	-	-	73	-
COc1ccc(OC)c(C(=O)Cn2cnc3ccccc3c2=O)c1	.	-	-	-	.
COc1ccc(CC(=O)Nc2c3c(nn2-c2ccccc2C)CS(=O)C3)cc1 (stereo not drawn)	-	-	-	59.0	-
CC1CCN(C(=O)c2ccccc2NC(=O)Nc2ccccc2)CC1	.	-	-	11.0	-
CCCS(=O)(=O)N1CCN(C(=O)COc2ccc(-c3ccccc3)cc2)CC1	-	-	-	-	.
Cc1ccccc1-n1cnnc1SCC(=O)N1CCN(c2ccccc2)CC1	-	-	-	-	.
CC(NC(=O)CN1CCc2ccccc21)c1ccccc1 (stereo not drawn)	-	-	-	59.0	-
O=C(c1ccco1)N1CCC(c2nc3c(nnn3Cc3c(Cl)cccc3Cl)c(=O)[nH]2)CC1	.	-	-	-	-
Cn1ccnc1Sc1ccc(/C=N/NC(=O)c2ccccc2[N+](=O)[O-])cc1[N+](=O)[O-]	-	-	-	-	.
O=C(COc1ccccc1)N1CCN(C(=O)COc2ccccc2)CC1	.	-	-	68	-
CC(C(=O)NC(=O)NC1CCCCC1)N1CCN(C(c2ccccc2)c2ccccc2)CC1 (stereo not drawn)	-	-	-	73	-
CCn1cc([N+](=O)[O-])c(C(=O)N2N=C3/C(=C/c4cccs4)CCCC3C2c2cccs2)n1 (stereo not drawn)	-	-	-	66.0	-
CCCNC(=O)C1(CC2CC(c3ccccc3)=NO2)CCN(C(=O)c2cc(OCC)c(OCC)c(OCC)c2)CC1 (stereo not drawn)	.	-	-	-	.
O=C(CCCC(=O)N1CCc2ccccc21)N1CCc2ccccc21	.	-	.	-	.
Cc1cccc(S(=O)(=O)NC(=O)C2(C)CCN2C(=O)Cc2ccccc2)c1 (stereo not drawn)	.	-	.	-	-
CCCC(=O)O[C@@H]1C[C@@H](C)N(C(=O)c2ccccc2)c2ccc(C)cc21	-	-	-	72.0	-
CCOc1cc(C(=O)NCc2ccc(-c3nc4ccccc4o3)cc2)cc(OCC)c1OCC	-	-	-	70.0	-
Clc1nnc(Cl)c2c1ncn2Cc1ccccc1	.	-	-	73.0	-
CCn1nc(C(=O)O)c(=O)c2cc3c(cc21)OCO3	-	-	-	71	-
CN(CCC#N)CC(=O)Nc1ccc(NC(=O)CN(C)CCC#N)cc1	-	-	-	-	.
CCOC(=O)C1CCN(S(=O)(=O)c2ccc(Br)c(OCC)c2)CC1	-	-	-	-	-
Cc1ccc2oc(=O)c3cnn(CC(=O)NCCc4ccsc4)c3c2c1	-	-	-	54.0	-
Cc1ccccc1S(=O)(=O)Cc1ccc(C(=O)N2CCN(c3ncccn3)CC2)o1	-	-	-	-	.
c1ccc(COc2cccc(-c3cc4nc(NCc5ccc6c(c5)OCO6)ccn4n3)c2)cc1	.	-	.	68.0	-
Cc1ccc(Nc2nnc(SCC(=O)c3ccc(O)cc3O)s2)cc1	.	-	-	-	.
COc1ccccc1CCNC(=O)c1ccc2nc[nH]c2c1	.	-	-	-	.
CC(C)(C)OC(=O)Nc1ncnc2c1ncn2C1OC(CO)C2OC(C)(C)OC21 (stereo not drawn)	.	-	-	-	.
CCOC(=O)c1c(NC(=O)c2ccc(N3C(=O)[C@@H]4[C@H](C3=O)[C@H]3C=C[C@@H]4C3)cc2)sc2c1CC(C)CC2 (stereo partly drawn)	-	-	-	68	-
COC(=O)C(C)NC(=O)C1CCCN1C(=O)CNC(=O)OCc1ccccc1 (stereo not drawn)	.	-	-	-	.

Screening data (PubChem BioAssay)
